From ChEMBL document CHEMBL1121630, “Prostaglandin analogues possessing antinidatory effects. 1. Modification of the omega chain” (1980) come the findings set out here.

For this assay, the species on record is Rattus norvegicus. Nature of the assay: Antinidatory effect was measured in rat relative to that of prostaglandin F2 alpha. Format: functional. In short, it runs like this:
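Mated Wistar female rats (9 weeks, 180–200 g); sperm in vaginal smear marked day 0. Analogues in 10% EtOH–0.4% Tween 80 in saline (1 mg/mL stock, diluted with saline), given sc twice daily on days 3–5 at three to eight doses, 5–20 rats per dose. Killed day 11; no implantation site = effective. ED50 by Litchfield-Wilcoxon, expressed relative to PGF2α.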

A value given as a limit tells only on which side of the number the result lay.

`COC(=O)CCC/C=C\C[C@@H]1[C@@H](/C=C/[C@@H](O)C#Cc2ccccc2)[C@H](O)C[C@@H]1O`: the Activity is given as 40.

In the case of `COC(=O)CCC/C=C\C[C@@H]1[C@@H](/C=C/[C@@H](O)C[Si](C)(C)c2ccccc2)[C@H](O)C[C@@H]1O`, the Activity is listed as less than 1.

With `COC(=O)CCC/C=C\C[C@@H]1[C@@H](/C=C/[C@@H](O)c2cc3ccccc3s2)[C@H](O)C[C@@H]1O`, the Activity amounted to 40. Consider `COC(=O)CCC/C=C\C[C@@H]1[C@@H](/C=C/[C@@H](O)CC(=O)c2cccc(Cl)c2)[C@H](O)C[C@@H]1O`, for which the Activity is reported as 10. The compound `COC(=O)CCC/C=C\C[C@@H]1[C@@H](/C=C/[C@@H](O)CC(=O)Oc2ccccc2)[C@H](O)C[C@@H]1O` yielded an Activity of less than 1.

With `COC(=O)CCC/C=C\C[C@@H]1[C@@H](/C=C/[C@@H](O)c2ccccc2OC)[C@H](O)C[C@@H]1O`, the Activity is on record as less than 2.

Compound `COC(=O)CCC/C=C\C[C@@H]1[C@@H](/C=C/[C@@H](O)CSC2=CCCCC2)[C@H](O)C[C@@H]1O` displayed an Activity of 10.

As to `COC(=O)CCC/C=C\C[C@@H]1[C@@H](/C=C/[C@@H](O)CC(=O)c2ccc(Cl)cc2)[C@H](O)C[C@@H]1O`, the Activity is 8. `COC(=O)CCC/C=C\C[C@@H]1[C@@H](/C=C/[C@@H](O)c2cc3ccccc3o2)[C@H](O)C[C@@H]1O` registered an Activity of 100. `COC(=O)CCC/C=C\C[C@@H]1[C@@H](/C=C/[C@@H](O)C(Oc2ccccc2)C(=O)OC)[C@H](O)C[C@@H]1O` (stereo partly specified) came in with an Activity of less than 4. On to `COC(=O)CCC/C=C\C[C@@H]1[C@@H](/C=C/[C@@H](O)C#Cc2ccc(Cl)cc2)[C@H](O)C[C@@H]1O`, for which the Activity is reported as 1. `COC(=O)CCC/C=C\C[C@@H]1[C@@H](/C=C/[C@@H](O)C#Cc2cccc(Cl)c2)[C@H](O)C[C@@H]1O` showed an Activity of 40. `COC(=O)CCC/C=C\C[C@@H]1[C@@H](/C=C/[C@@H](O)C#COc2ccccc2)[C@H](O)C[C@@H]1O` registered an Activity of less than 2.

Compound `COC(=O)CCC/C=C\C[C@@H]1[C@@H](/C=C/[C@@H](O)CC(=O)c2ccccc2)[C@H](O)C[C@@H]1O` gave an Activity of 40. As for `COC(=O)CCC/C=C\C[C@@H]1[C@@H](/C=C/[C@@H](O)C2C=Cc3ccccc32)[C@H](O)C[C@@H]1O` (stereo partly specified), the figure is less than 5; as for `COC(=O)CCC/C=C\C[C@@H]1[C@@H](/C=C/[C@@H](O)C2(Sc3ccccc3)CC2)[C@H](O)C[C@@H]1O`, less than 2.
